The target in data set [1] is T1, Nuclear receptor subfamily 1 group I member 2 (Homo sapiens, UniProt O75469).
T1 sequence (O75469 whole entry): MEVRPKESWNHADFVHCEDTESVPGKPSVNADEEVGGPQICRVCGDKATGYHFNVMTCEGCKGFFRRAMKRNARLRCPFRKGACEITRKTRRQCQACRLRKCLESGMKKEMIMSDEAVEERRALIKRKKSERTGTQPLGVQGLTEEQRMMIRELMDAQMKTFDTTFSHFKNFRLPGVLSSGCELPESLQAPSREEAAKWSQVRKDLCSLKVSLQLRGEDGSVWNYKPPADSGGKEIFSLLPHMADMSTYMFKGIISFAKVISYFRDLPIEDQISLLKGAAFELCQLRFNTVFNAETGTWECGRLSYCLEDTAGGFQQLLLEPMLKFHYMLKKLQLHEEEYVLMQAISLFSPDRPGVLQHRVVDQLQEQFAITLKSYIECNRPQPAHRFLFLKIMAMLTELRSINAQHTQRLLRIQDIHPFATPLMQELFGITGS
Put plainly: Agonist activity at human SXR transfected in human HepG2 cells coexpressing GAL4 assessed as activation of receptor-mediated CYP3A4 gene transcription at 1 X 10^-6 M after 48 hrs by luciferase reporter gene assay. The note with it: hepg2, 48 h, 1 µM.

Data set [2] has as its target T1, Nuclear receptor subfamily 1 group I member 2. Put plainly: Binding affinity to human SXR transfected in human HepG2 cells coexpressing GAL4 assessed as transcriptional activation at 5 X 10^-6 M after 48 hrs by luciferase reporter gene assay. Conditions: hepg2, 48 h, 5 µM; call rule not given here. Format: cell-based. In short, it runs like this: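 HepG2 cells (2 x 10⁵/well) transfected by Lipofectamine with pM-SXR (0.1 μg), pGVP2-GAL2 luciferase reporter (1.0 μg) and pRL-CMV (0.05 μg). Mean ± SD of three independent experiments; Student's t test.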
(In general: In a reporter assay the amount or activity of a reporter protein is the signal.)

In another data set the test system is Homo sapiens. Put plainly: Drug level in osteoporotic patient at 45 […] administered daily. Conditions: in vivo, read-out: Drug uptake. The format is ADME, organism-based.

Molecules are shown by their SMILES.

As to `CC1=C(C/C=C(\C)CC/C=C(\C)Cc2ccccc2)C(=O)c2ccccc2C1=O`, the outcome in data set [1] and in data set [2] was Active. As for `CC1=C(C/C=C(\C)CC/C=C(\C)CC/C=C(\C)Cc2ccccc2)C(=O)c2ccccc2C1=O`, the outcome in data set [1] and in data set [2] was Active.

With `CC(C)=CCC1=C(C)C(=O)c2ccccc2C1=O`, the result in data set [1] and in data set [2] was Active. Regarding `CC1=C(C/C=C(\C)CC/C=C(\C)CO)C(=O)c2ccccc2C1=O`, the Activity entry is listed as “Active” in data set [1] and “Not Active” in data set [2]. In the case of `CC1=C(C/C=C(\C)CC/C=C(\C)CC/C=C(\C)CC/C=C(\C)CO)C(=O)c2ccccc2C1=O`, the Activity entry in data set [1] is “Active”; in data set [2], “Not Active”. Regarding `CC(C)=CCC/C(C)=C/CC/C(C)=C/CC1=C(C)C(=O)c2ccccc2C1=O`, the result in data set [1] and in data set [2] was Active.

Regarding `CC1=C(C/C=C(\C)CC/C=C(\C)CC/C=C(\C)CO)C(=O)c2ccccc2C1=O`, the figures for the Activity entry in data set [1] and in data set [2] were “Active” and “Not Active”, respectively.

Turning to `CC(C)=CCC/C(C)=C/CC1=C(C)C(=O)c2ccccc2C1=O` [MENAQUINONE-2], the outcome in data set [2] was Active. As to `CC(C)=CCC/C(C)=C/CC/C(C)=C/CC/C(C)=C/CC1=C(C)C(=O)c2ccccc2C1=O` [MENATETRENONE], the result in data set [1] and in data set [2] was Active. Further, the concentration with Homo sapiens turned out to be 1000 nM. For `CO[C@H]1/C=C/O[C@@]2(C)Oc3c(C)c(O)c4c(O)c(c(/C=N/N5CCN(C)CC5)c(O)c4c3C2=O)NC(=O)/C(C)=C\C=C\[C@H](C)[C@H](O)[C@@H](C)[C@@H](O)[C@@H](C)[C@H](OC(C)=O)[C@@H]1C` [RIFAMPIN], the result in data set [2] was Active.

For the origin of these results see ChEMBL document CHEMBL1799964, “Synthesis of novel vitamin K2 analogues with modification at the ω-terminal position and their biological evaluation as potent steroid and xenobiotic receptor (SXR) agonists” (J Med Chem, 2011).
